According to ChEMBL document CHEMBL1138851, “Synthesis, antifungal activity, and structure-activity relationships of coruscanone A analogues” (J Med Chem, 2006):
In brackets after ≈: the same amount, converted by molar mass.

What was measured:
Candida albicans [1] = assay: Antifungal activity against Candida albicans ATCC 90028; assay type: functional, organism-based
Summary of the method: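 Broth microdilution; samples serially diluted in 20% DMSO/saline, duplicate wells. Inoculum 1.0 × 10⁴ CFU/ml in RPMI 1640/2% dextrose/0.03% glutamine/MOPS, pH 6.0. Incubated 37 °C, 18–24 h; OD630 read before and after incubation. IC50 from percent growth vs concentration; MIC as lowest concentration with no detectable growth; MFC as no growth on agar after plating 5 μl from clear wells.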

Aspergillus fumigatus = assay: Antifungal activity against Aspergillus fumigatus ATCC 90906; assay type: functional, organism-based
Cryptococcus neoformans = assay: Antifungal activity against Cryptococcus neoformans ATCC 90113; assay type: functional, organism-based
Summary of the method: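 Serial dilutions in 20% DMSO/saline, tested in duplicate. Inoculum 1.0 × 10⁵ CFU/ml in Sabouraud dextrose broth. Incubated 30 °C, 72 h; OD630 read before and after incubation. IC50 from percent growth vs concentration; MIC as lowest concentration with no detectable growth; MFC as no growth on agar after plating 5 μl from clear wells.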

LLC-PK1 = assay: Cytotoxicity against LLC-PK1 cells by neutral red method; assay type: cell-based; settings: Sus scrofa
Summary of the method: (§1)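 Neutral red assay on ATCC-sourced Vero (African green monkey kidney […]) and LLC-PK1 (pig kidney epithelial) cells. Top test concentration 10 μg/mL. Values are means of three independent experiments.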

Candida albicans [2] = assay: Antifungal activity against fluconazole-resistant Candida albicans; assay type: functional, organism-based
Summary of the method: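 Broth microdilution (NCCLS-based) against patient isolate #17 (last isolate during fluconazole therapy, azole-resistant); samples serially diluted in 20% DMSO/saline, tested in duplicate. Inoculum 1.0 × 10⁴ CFU/ml in RPMI 1640/2% dextrose/0.03% glutamine/MOPS pH 6.0; 37 °C, 18–24 h; OD630 read before and after. IC50 from % growth versus concentration; MIC = no detectable growth; MFC by subculture onto agar. Means of three independent experiments.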

Candida albicans [3] = assay: Antifungal activity against fluconazole-susceptible Candida albicans; assay type: functional, organism-based
Summary of the method: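 Broth microdilution; samples serially diluted in 20% DMSO/saline, duplicate wells. Incubated 37 °C, 18–24 h; OD630 read before and after incubation. IC50 from percent growth vs concentration; MIC as lowest concentration with no detectable growth; MFC as no growth on agar after plating 5 μl from clear wells.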

Vero = assay: Cytotoxicity against Vero cells by neutral red method; assay type: cell-based; settings: Chlorocebus sabaeus; summary of the method: as §1

| Compound | IC50 (Candida albicans [1]) [µg/mL] | IC50 (Aspergillus fumigatus) [µg/mL] | IC50 (Cryptococcus neoformans) [µg/mL] | IC50 (LLC-PK1) [µg/mL] | MFC (Candida albicans [1]) [µg/mL] | MIC (Candida albicans [1]) [µg/mL] | IC50 (Candida albicans [2]) [µg/mL] | MFC (Candida albicans [2]) [µg/mL] | MIC (Candida albicans [2]) [µg/mL] | IC50 (Candida albicans [3]) [µg/mL] | MFC (Candida albicans [3]) [µg/mL] | MIC (Candida albicans [3]) [µg/mL] | MFC (Aspergillus fumigatus) [µg/mL] | MIC (Aspergillus fumigatus) [µg/mL] | IC50 (Vero) [µg/mL] | MFC (Cryptococcus neoformans) [µg/mL] | MIC (Cryptococcus neoformans) [µg/mL] |
| --- | --- | --- | --- | --- | --- | --- | --- | --- | --- | --- | --- | --- | --- | --- | --- | --- | --- |
| CO/C(C)=C1\C(=O)C=C(C)C1=O | > 20 | > 20 | > 20 | – | – | – | – | – | – | – | – | – | – | – | – | – | – |
| CC1=C(C)C(=O)C(=C(/C=C/c2ccccc2)OC(=O)/C=C/c2ccccc2)C1=O | > 20 | > 20 | > 20 | – | – | – | – | – | – | – | – | – | – | – | – | – | – |
| CC1=CC(=O)/C(=C(O)/C=C/c2ccccc2)C1=O | > 20 | > 20 | > 20 | – | – | – | – | – | – | – | – | – | – | – | – | – | – |
| CC1=CC(=O)/C(=C(O)/C=C/c2cccs2)C1=O | > 20 | > 20 | > 20 | – | – | – | – | – | – | – | – | – | – | – | – | – | – |
| CC(=O)OC(/C=C/c1ccccc1)=C1C(=O)C(C)=C(C)C1=O | > 20 | > 20 | > 20 | – | – | – | – | – | – | – | – | – | – | – | – | – | – |
| COC(/C=C/c1ccco1)=C1\C(=O)C=C(C)C1=O | 1.4 (≈ 5.73 µM) | 8.98 (≈ 36.8 µM) | 3.4 (≈ 13.9 µM) | 3.3 (≈ 13.5 µM) | 4.17 (≈ 17.1 µM) | 4.17 (≈ 17.1 µM) | 2.4 (≈ 9.83 µM) | 6.67 (≈ 27.3 µM) | 4.17 (≈ 17.1 µM) | 0.93 (≈ 3.81 µM) | 2.5 (≈ 10.2 µM) | 2.5 (≈ 10.2 µM) | 20 (≈ 81.9 µM) | 20 (≈ 81.9 µM) | 3.3 (≈ 13.5 µM) | 13 (≈ 53.2 µM) | 10 (≈ 40.9 µM) |
| COC(/C=C/c1ccc(O)cc1)=C1\C(=O)C=C(C)C1=O | 3.3 (≈ 12.2 µM) | > 20 | 6.95 (≈ 25.7 µM) | 3.4 (≈ 12.6 µM) | 10 (≈ 37 µM) | 10 (≈ 37 µM) | 5.35 (≈ 19.8 µM) | 20 (≈ 74 µM) | 20 (≈ 74 µM) | 1.86 (≈ 6.88 µM) | 13 (≈ 48.1 µM) | 5 (≈ 18.5 µM) | > 20 | > 20 | 3.7 (≈ 13.7 µM) | > 20 | > 20 |
| O=C1C=C(c2ccccc2)C(=O)/C1=C(O)\C=C\c1ccccc1 | > 20 | > 20 | > 20 | – | – | – | – | – | – | – | – | – | – | – | – | – | – |
| CCOC(/C=C/c1ccccc1)=C1\C(=O)C=C(C)C1=O | 5.02 (≈ 18.7 µM) | > 20 | 5.02 (≈ 18.7 µM) | 4 (≈ 14.9 µM) | 20 (≈ 74.5 µM) | 20 (≈ 74.5 µM) | 4.51 (≈ 16.8 µM) | 20 (≈ 74.5 µM) | 13 (≈ 48.5 µM) | 2.49 (≈ 9.28 µM) | 17 (≈ 63.4 µM) | 12 (≈ 44.7 µM) | > 20 | > 20 | 4.8 (≈ 17.9 µM) | 20 (≈ 74.5 µM) | 20 (≈ 74.5 µM) |
| CCOC(/C=C/c1ccccc1)=C1C(=O)C(C)=C(C)C1=O | > 20 | > 20 | > 20 | – | – | – | – | – | – | – | – | – | – | – | – | – | – |
| COC(/C=C/c1cccs1)=C1\C(=O)C=C(C)C1=O | 1.21 (≈ 4.65 µM) | 9.81 (≈ 37.7 µM) | 2.49 (≈ 9.57 µM) | 2.8 (≈ 10.8 µM) | 3.33 (≈ 12.8 µM) | 3.33 (≈ 12.8 µM) | 1.39 (≈ 5.34 µM) | 4.17 (≈ 16 µM) | 4.17 (≈ 16 µM) | 0.74 (≈ 2.84 µM) | 2.5 (≈ 9.6 µM) | 2.5 (≈ 9.6 µM) | > 20 | 20 (≈ 76.8 µM) | 3 (≈ 11.5 µM) | 12 (≈ 46.1 µM) | 12 (≈ 46.1 µM) |
| COC(/C=C/c1ccccc1)=C1C(=O)C(C)=C(C)C1=O | > 20 | > 20 | > 20 | – | – | – | – | – | – | – | – | – | – | – | – | – | – |
| CC1=CC(=O)/C(=C(O)/C=C/c2ccco2)C1=O | > 20 | > 20 | > 20 | – | – | – | – | – | – | – | – | – | – | – | – | – | – |
| CC(=O)OC(/C=C/c1ccccc1)=C1\C(=O)C=C(C)C1=O | 8.56 (≈ 30.3 µM) | > 20 | 20 (≈ 70.8 µM) | 4.9 (≈ 17.4 µM) | > 20 | > 20 | 5.84 (≈ 20.7 µM) | – | – | 3.79 (≈ 13.4 µM) | > 20 | > 20 | > 20 | > 20 | 5.5 (≈ 19.5 µM) | > 20 | > 20 |
| CO/C(=C1\C(=O)C=C(C)C1=O)c1ccccc1 | 10.6 (≈ 46.4 µM) | > 20 | > 20 | > 10 | > 20 | > 20 | 6.04 (≈ 26.5 µM) | – | – | 7.88 (≈ 34.5 µM) | > 20 | > 20 | > 20 | > 20 | > 10 | > 20 | > 20 |
| CC1=C(C)C(=O)C(=C(O)/C=C/c2ccccc2)C1=O | > 20 | > 20 | > 20 | – | – | – | – | – | – | – | – | – | – | – | – | – | – |
| CC1=C(C)C(=O)C(=C(/C=C/c2ccccc2)OC(=O)c2ccccc2)C1=O | > 20 | > 20 | > 20 | – | – | – | – | – | – | – | – | – | – | – | – | – | – |
| CC1=CC(=O)/C(=C(\O)c2ccccc2)C1=O | > 20 | > 20 | > 20 | – | – | – | – | – | – | – | – | – | – | – | – | – | – |
| COC(/C=C/c1ccc(OC)cc1)=C1\C(=O)C=C(C)C1=O | 3.03 (≈ 10.7 µM) | > 20 | 3.41 (≈ 12 µM) | 3.9 (≈ 13.7 µM) | 10 (≈ 35.2 µM) | 10 (≈ 35.2 µM) | 4.29 (≈ 15.1 µM) | 13 (≈ 45.7 µM) | 10 (≈ 35.2 µM) | 1.56 (≈ 5.49 µM) | 6.67 (≈ 23.5 µM) | 5 (≈ 17.6 µM) | > 20 | > 20 | 5 (≈ 17.6 µM) | 17 (≈ 59.8 µM) | 15 (≈ 52.8 µM) |
| COc1cccc2c1C(=O)c1c(O)c3c(c(O)c1C2=O)C[C@@](O)(C(=O)CO)C[C@@H]3O[C@H]1C[C@H](N)[C@H](O)[C@H](C)O1 [DOXORUBICIN] | – | – | – | 0.65 (≈ 1.2 µM) | – | – | – | – | – | – | – | – | – | – | 7.5 (≈ 13.8 µM) | – | – |
